Laboratory results: ChEMBL document CHEMBL1138265, “In vivo anti-Chagas vinylthio-, vinylsulfinyl-, and vinylsulfonylbenzofuroxan derivatives” (J Med Chem, 2007)
Activity calls are given as the source filed them. The rule behind the calls is not given here.

What was measured:
[1] = biological target: Cruzipain (Trypanosoma cruzi) (UniProt P25779); experiment: Inhibition of Trypanosoma cruzi Tulahuen 2 cruzipain at 10 uM
Summary of the method: (§1)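 Cruzipain purified from Tulahuen 2 epimastigotes by ConA-Sepharose affinity chromatography. Assayed in 50 mM Tris-acetate pH 8.0 with 0.3 mM Bz-Pro-Phe-Arg-pNA and 10 mM β-mercaptoethanol, A410 followed at 30 °C. Inhibitors added in DMSO, controls with matching DMSO, E-64 as reference. Tested at 10-100 µM; means of at least two measurements.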

Trypanosoma cruzi [2] = experiment: Antitrypanosomal activity against Trypanosoma cruzi Tulahuen 2; assay type: functional, organism-based
Summary of the method: (§2)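 Epimastigotes from 5-day stationary culture inoculated at 1 × 10^6 cells/mL into medium with compound added from DMSO stock (final DMSO ≤0.4%; control 0.4% DMSO, no compound). Growth followed by A600; % inhibition from day 0 and day 5 absorbance versus control. IC50 = concentration reducing the day-5 absorbance ratio to 50%. Single-dose screen at 25 µM. Means of three experiments.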

Trypanosoma cruzi [3] = experiment: Antitrypanosomal activity against Trypanosoma cruzi Y; assay type: functional, organism-based; summary of the method: as §2
[4] = Selectivity index, ratio of IC50 for human THP1 cells to IC50 for Trypanosoma cruzi CL Brener; assay type: functional, THP-1
[5] = Selectivity index, ratio of IC50 for human THP1 cells to IC50 for Trypanosoma cruzi Tulahuen 2; assay type: functional, THP-1
[6] = Selectivity index, ratio of IC50 for human THP1 cells to IC50 for Trypanosoma cruzi Y; assay type: functional, THP-1
THP-1 = experiment: Cytotoxicity against human THP1 cells after 48 hrs; assay type: cell-based; details: THP-1, 48 h
Summary of the method: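 THP-1 human macrophages in RPMI 1640 with 20% heat-inactivated FCS, left to attach 48 h at 37 °C, 5% CO2. Exposed to compounds at 25-1000 µM for 48 h, washed, then MTT 0.4 mg/mL for 3 h. Formazan dissolved in DMSO and read at OD595; % cytotoxicity corrected for compound-in-medium blanks. Triplicates per concentration, six growth controls; mean of two experiments.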

Trypanosoma cruzi [7] = experiment: Antitrypanosomal activity against Trypanosoma cruzi CL Brener; assay type: functional, organism-based; summary of the method: as §2
[8] = biological target: Cruzipain (Trypanosoma cruzi) (UniProt P25779); experiment: Inhibition of Trypanosoma cruzi Tulahuen 2 cruzipain at 100 uM; summary of the method: as §1
[9] = biological target: Cruzipain (Trypanosoma cruzi) (UniProt P25779); experiment: Inhibition of Trypanosoma cruzi Tulahuen 2 cruzipain at 50 uM; summary of the method: as §1
Trypanosoma cruzi [10] = experiment: Effect on oxygen uptake in Trypanosoma cruzi Tulahuen 2 assessed as increase in oxygen consumption at 200 uM; assay type: functional, organism-based
Summary of the method: (§3)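 Tulahuen 2 epimastigotes grown 5 days, washed, resuspended in phosphate-saline buffer pH 7.4 with 5.5 mM glucose at 0.2 mg protein/mL (40 × 10^6 parasites/mL). O2 consumption measured by Clark electrode at 28 °C, compound 200 µM final in DMSO; control with 0.1% DMSO. Cyanide-insensitive respiration measured after 20 mM KCN.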

[11] = biological target: Trypanothione reductase (Trypanosoma cruzi) (UniProt P28593); experiment: Inhibition of Trypanosoma cruzi trypanothione reductase assessed as volume activity per min at 100 uM in presence of NADPH after 4 hrs
Trypanothione reductase (Trypanosoma cruzi), sequence (P28593 whole entry, looked up): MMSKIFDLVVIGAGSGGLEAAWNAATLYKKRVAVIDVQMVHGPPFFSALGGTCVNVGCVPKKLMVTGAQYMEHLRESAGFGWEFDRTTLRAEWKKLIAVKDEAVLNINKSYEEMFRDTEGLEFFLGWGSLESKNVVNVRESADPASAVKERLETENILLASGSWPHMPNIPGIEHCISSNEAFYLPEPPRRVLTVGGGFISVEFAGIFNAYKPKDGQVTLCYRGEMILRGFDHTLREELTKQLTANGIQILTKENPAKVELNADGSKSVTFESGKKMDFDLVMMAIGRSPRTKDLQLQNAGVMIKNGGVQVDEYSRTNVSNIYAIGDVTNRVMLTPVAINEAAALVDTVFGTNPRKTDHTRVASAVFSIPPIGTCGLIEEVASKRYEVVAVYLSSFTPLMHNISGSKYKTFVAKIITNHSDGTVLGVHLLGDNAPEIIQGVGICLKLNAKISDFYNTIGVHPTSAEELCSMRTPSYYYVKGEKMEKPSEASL
Summary of the method: (§4)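 Time-dependent inactivation: 170 mU recombinant TR incubated at 25 °C in 40 mM HEPES, 1 mM EDTA, pH 7.5 with 100 µM inhibitor, with or without 160 µM NADPH, for 0-24 h. Aliquots diluted 200-fold and residual activity measured in the standard NADPH/TS2 assay at 340 nm. Controls: TR plus NADPH with DMSO, and TR plus inhibitor.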

Cruzipain [12] = biological target: T1, Cruzipain (Trypanosoma cruzi, UniProt P25779); experiment: Binding affinity to Trypanosoma cruzi Tulahuen 2 cruzipain
T1 sequence (P25779 whole entry): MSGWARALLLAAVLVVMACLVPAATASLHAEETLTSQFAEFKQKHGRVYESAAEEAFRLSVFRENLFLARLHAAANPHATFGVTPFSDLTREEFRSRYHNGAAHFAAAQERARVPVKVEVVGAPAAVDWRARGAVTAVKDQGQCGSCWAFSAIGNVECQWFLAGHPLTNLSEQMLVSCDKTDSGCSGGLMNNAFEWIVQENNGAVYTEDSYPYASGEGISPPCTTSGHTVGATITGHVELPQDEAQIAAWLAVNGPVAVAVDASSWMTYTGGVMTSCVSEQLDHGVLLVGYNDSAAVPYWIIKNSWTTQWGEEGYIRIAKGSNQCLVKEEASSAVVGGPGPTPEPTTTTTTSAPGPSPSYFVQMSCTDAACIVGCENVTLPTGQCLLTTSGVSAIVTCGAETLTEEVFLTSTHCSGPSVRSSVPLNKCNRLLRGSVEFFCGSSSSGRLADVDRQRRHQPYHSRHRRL

Trypanosoma cruzi [13] = experiment: Antitrypanosomal activity against Trypanosoma cruzi Tulahuen 2 infected Swiss mouse model of Chagas disease at 60 mg/kg, po after 35 days post infection
Mus musculus = experiment: Toxicity in Trypanosoma cruzi Tulahuen 2 infected Swiss mouse model of Chagas disease at 60 mg/kg, po; details: in vivo
[14] = biological target: Trypanothione reductase (Trypanosoma cruzi) (UniProt P28593); experiment: Inhibition of Trypanosoma cruzi trypanothione reductase assessed as volume activity per min at 100 uM in presence of NADPH; summary of the method: as §4
[15] = biological target: Cruzipain (Trypanosoma cruzi) (UniProt P25779); experiment: Inhibition of Trypanosoma cruzi Tulahuen 2 cruzipain at 20 uM; summary of the method: as §1
Cruzipain [16] = biological target: T1, Cruzipain; experiment: Inhibition of Trypanosoma cruzi Tulahuen 2 cruzipain; summary of the method: as §1
[17] = biological target: Trypanothione reductase (Trypanosoma cruzi) (UniProt P28593); experiment: Inhibition of Trypanosoma cruzi trypanothione reductase assessed as volume activity per min at 100 uM in presence of NADPH after 1 hr; summary of the method: as §4
[18] = biological target: Trypanothione reductase (Trypanosoma cruzi) (UniProt P28593); experiment: Inhibition of Trypanosoma cruzi trypanothione reductase assessed as volume activity per min at 100 uM after 4 hrs; summary of the method: as §4
Trypanosoma cruzi [19] = experiment: Antitrypanosomal activity against Trypanosoma cruzi Tulahuen 2 infected Swiss mouse model of Chagas disease at 60 mg/kg, po after 41 days post infection
Trypanosoma cruzi [20] = experiment: Effect on oxygen uptake in Trypanosoma cruzi Tulahuen 2 at 200 uM; assay type: functional, organism-based; summary of the method: as §3
[21] = biological target: Trypanothione reductase (Trypanosoma cruzi) (UniProt P28593); experiment: Inhibition of Trypanosoma cruzi trypanothione reductase assessed as volume activity per minute at 100 uM
[22] = biological target: Trypanothione reductase (Trypanosoma cruzi) (UniProt P28593); experiment: Inhibition of Trypanosoma cruzi trypanothione reductase assessed as volume activity per min at 100 uM after 1 hr; summary of the method: as §4
[23] = biological target: Cruzipain (Trypanosoma cruzi) (UniProt P25779); experiment: Inhibition of Trypanosoma cruzi Tulahuen 2 cruzipain at 25 uM; summary of the method: as §1
[24] = biological target: Trypanothione reductase (Trypanosoma cruzi) (UniProt P28593); experiment: Inhibition of Trypanosoma cruzi trypanothione reductase assessed as volume activity per min at 100 uM after 24 hrs; summary of the method: as §4
[25] = biological target: Trypanothione reductase (Trypanosoma cruzi) (UniProt P28593); experiment: Inhibition of Trypanosoma cruzi trypanothione reductase assessed as volume activity per min at 100 uM in presence of NADPH after 24 hrs; summary of the method: as §4
[26] = biological target: Trypanothione reductase (Trypanosoma cruzi) (UniProt P28593); experiment: Inhibition of Trypanosoma cruzi trypanothione reductase assessed as volume activity per min at 100 uM after 3 hrs; summary of the method: as §4
[27] = biological target: Trypanothione reductase (Trypanosoma cruzi) (UniProt P28593); experiment: Inhibition of Trypanosoma cruzi trypanothione reductase at 100 uM

Cruzipain (Trypanosoma cruzi), sequence (P25779 123-467 limits assumed): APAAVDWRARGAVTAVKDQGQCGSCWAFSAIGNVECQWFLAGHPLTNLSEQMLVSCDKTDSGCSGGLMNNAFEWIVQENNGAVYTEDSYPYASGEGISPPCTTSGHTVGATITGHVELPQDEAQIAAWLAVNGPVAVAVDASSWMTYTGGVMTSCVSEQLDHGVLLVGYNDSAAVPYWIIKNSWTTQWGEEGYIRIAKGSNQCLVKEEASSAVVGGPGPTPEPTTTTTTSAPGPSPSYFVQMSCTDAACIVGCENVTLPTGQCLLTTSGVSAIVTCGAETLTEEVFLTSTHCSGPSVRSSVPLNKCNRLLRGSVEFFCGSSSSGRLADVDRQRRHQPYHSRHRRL

Row | SMILES | inhibition [1] | IC50 (Trypanosoma cruzi [2]) | IC50 (Trypanosoma cruzi [3]) | IC50 (Trypanosoma cruzi [7]) | inhibition [8] | inhibition [9] | inhibition [15] | Ratio IC50 [4] | Ratio IC50 [5] | Ratio IC50 [6] | IC50 (THP-1) | Activity (Trypanosoma cruzi [13]) | Activity (Mus musculus) | Activity (Trypanosoma cruzi [19]) | also measured
1 | CC(C)C[C@H](NC(=O)[C@H]1O[C@@H]1C(=O)O)C(=O)NCCCCN=C(N)N | 100% | – | – | – | – | – | – | – | – | – | – | – | – | – | –
2 | CC(=O)N1CCN(c2ccc(OCC3COC(Cn4ccnc4)(c4ccc(Cl)cc4Cl)O3)cc2)CC1 (stereo not drawn) [KETOCONAZOLE] | – | 10 µM | 9.8 µM | 5 µM | – | – | – | 8.8 | 4.4 | 4.5 | 44 µM | – | – | – | –
3 | O=C(Cn1ccnc1[N+](=O)[O-])NCc1ccccc1 [BENZNIDAZOLE] | – | 7.4 µM | 3.8 µM | 4.5 µM | – | – | – | – | – | – | – | – | Non-toxic | – | –
4 | C=CS(=O)(=O)Cc1ccc2c(c1)no[n+]2[O-] | – | 14.6 µM | 12.3 µM | 9.1 µM | – | – | – | 30.1 | 18.8 | 22.3 | 274 µM | – | – | – | –
5 | O=S(=O)(CCO)Cc1ccc2c(c1)no[n+]2[O-] | – | > 25 µM | – | – | – | – | – | – | <12 | – | 300 µM | – | – | – | –
6 | CC1CS(=O)(=O)CCN1/N=C/c1ccc([N+](=O)[O-])o1 (stereo not drawn) [NIFURTIMOX] | – | 7.7 µM | 6.5 µM | 8.5 µM | – | – | – | – | – | – | – | – | – | – | –
7 | [O-][n+]1onc2cc(/C=C\[S+]([O-])c3ccccc3)ccc21 (stereo not drawn) | 0% | 0.7 µM | 1.5 µM | 5 µM | 3% | 8% | 23% | 21 | 150 | 70 | 105 µM | Active | Non-toxic | Active | deltaA [24]: 0.108; deltaA [14]: 0.107; deltaA [17]: 0.107; deltaA [25]: 0.081; deltaA [26]: 0.09; deltaA [21]: 0.101; deltaA [22]: 0.107
8 | CN(C/C=C/C#CC(C)(C)C)Cc1cccc2ccccc12 [TERBINAFINE] | – | 17.1 µM | 44.7 µM | 42 µM | – | – | – | 7.8 | 19.3 | 7.4 | 329 µM | – | – | – | –

Further lines, with some results ahead:

Row | inhibition [1] | IC50 (Trypanosoma cruzi [2]) | IC50 (Trypanosoma cruzi [3]) | IC50 (Trypanosoma cruzi [7]) | inhibition [8] | inhibition [9] | inhibition [15] | SMILES | Ratio IC50 [4] | Ratio IC50 [5] | Ratio IC50 [6] | IC50 (THP-1) | Activity (Trypanosoma cruzi [13]) | Activity (Mus musculus) | Activity (Trypanosoma cruzi [19]) | also measured
9 | 0% | 1.6 µM | 5 µM | 7.6 µM | 0% | 35% | 0% | O=S(=O)(/C=C/c1ccc2c(c1)no[n+]2[O-])c1ccccc1 | 53.8 | 255.6 | 81.8 | 409 µM | Active | Non-toxic | Active | Activity (Trypanosoma cruzi [10]): inactive; deltaA [11]: 0.098; Kd (Cruzipain [12]): 500 µM; deltaA [14]: 0.101; IC50 (Cruzipain [16]): > 50 µM; deltaA [17]: 0.099; deltaA [18]: 0.106; Activity (Trypanosoma cruzi [20]): inactive; deltaA [21]: 0.102; deltaA [22]: 0.11
10 | 19% | 7 µM | 9 µM | 15.7 µM | 44% | 20% | 11% | [O-][n+]1onc2cc(/C=C\c3ccccc3)ccc21 | 4 | 8.9 | 7 | 62.6 µM | – | – | – | –
11 | 12% | 10.8 µM | 6.2 µM | 7.5 µM | 22% | 43% | 0% | [O-][n+]1onc2cc(/C=C/c3ccccc3)ccc21 | 14.7 | 10.2 | 17.7 | 110 µM | – | – | – | –
12 | 0% | 2.6 µM | 7.6 µM | 4.7 µM | – | 25% | – | [O-][n+]1onc2cc(/C=C/Sc3ccccc3)ccc21 | – | – | – | – | Active | Non-toxic | Active | inhibition [23]: 15%
13 | 2% | 1.1 µM | 2.1 µM | 6.1 µM | 19% | 24% | 3% | O=S(=O)(/C=C\c1ccc2c(c1)no[n+]2[O-])c1ccccc1 | 17.9 | 99.1 | 51.9 | 109 µM | Active | Non-toxic | Active | Activity (Trypanosoma cruzi [10]): inactive; deltaA [11]: 0.088; Kd (Cruzipain [12]): 1100 µM; deltaA [14]: 0.097; IC50 (Cruzipain [16]): > 50 µM; deltaA [17]: 0.084; Activity (Trypanosoma cruzi [20]): inactive; deltaA [21]: 0.104; deltaA [22]: 0.102
14 | – | 3.8 µM | 10 µM | 3.5 µM | – | – | – | [O-][n+]1onc2cc(/C=C\Sc3ccccc3)ccc21 | – | – | – | – | Active | Non-toxic | Active | –
15 | 2% | 2.6 µM | 8.8 µM | 15.1 µM | 12% | 24% | 0% | [O-][n+]1onc2cc(/C=C/[S+]([O-])c3ccccc3)ccc21 (stereo not drawn) | 8.2 | 47.7 | 14.1 | 124 µM | Active | Non-toxic | Active | deltaA [11]: 0.105; inhibition [27]: 13%; deltaA [14]: 0.103; deltaA [17]: 0.105; deltaA [18]: 0.091; deltaA [21]: 0.104; deltaA [22]: 0.086
